# Results reported in paper PMC5221799 (International Journal of Nanomedicine, 2016).
# Where two headings read alike, the source gives them in different places.
# Experiments:
# [1] = tested on: MCF7/ADR (Dox-resistant) cells; assay: CCK-8 cytotoxicity assay in MCF7/ADR cells; assay type: cell-based, human; settings: for IC50: read-out: IC50 of Dox or equivalent NLS-Dox, MCF7/ADR cells, CCK-8, mean ± SD (n=5)
# Summary of the method: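 CCK-8 assay in MCF7 and MCF7/ADR cells (Dox withdrawn from resistant line 1 week prior). Cells seeded at 0.5×10^4/well, grown overnight, then exposed to a concentration range for 48 or 96 h. CCK-8 was added for 1 h at 37°C and A450 read. Viability = (Asample−Ablank)/(Anon-treated−Ablank)×100%. n=5.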
# MCF7/ADR xenografts = assay: In vivo antitumor efficacy in MCF7/ADR xenografts; parameters: species or system BALB/c nude mice; settings: tail vein every 3 days five times, n=6
# MCF7/ADR cells = assay: Annexin V-FITC/propidium iodide apoptosis assay by flow cytometry; assay type: cell-based, human; settings: 48 hours of incubation, Dox 20 μM
# Summary of the method: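 MCF7/ADR cells (DMEM, 10% FBS; resistance kept with 1 μg/mL Dox, withdrawn 1 week before use) seeded at 10^5 cells/well and left 24 h. Treated with free Dox or nanoparticles (Dox 20 μM and/or anti-miR21 213.3 nM) for 48 h. Cells were washed, trypsinised, and stained with annexin V–FITC/PI for 15 min at room temperature in the dark, then analysed by flow cytometry. Untreated cells served as blanks; three repeats.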
smiles,measurement,setting,value
"COc1cccc2c1C(=O)c1c(O)c3c(c(O)c1C2=O)C[C@@](O)(C(=O)CO)C[C@@H]3O[C@H]1C[C@H](N)[C@H](O)[C@H](C)O1 [Free Dox, doxorubicin]",IC50 in MCF7/ADR cells relative to parent MCF7 cells,[1]; 48 hours incubation,over 20 fold
same,IC50,[1]; 48 hours,49.4 ± 2.58 µM
same,IC50,[1]; 96 hours,30 ± 1.46 µM
same,effect on growth of MCF7/ADR xenografts,MCF7/ADR xenografts; free Dox 7.6 mg/kg,slight inhibitory effect
same,body weight change of tumor-bearing mice,MCF7/ADR xenografts; measured for 3 weeks,significant weight loss
same,apoptotic cells,MCF7/ADR cells,10.75%
